# ChEMBL document CHEMBL1123844, “Synthesis of new antiinflammatory steroidal 20-carboxamides: (20R)- and (20S)-21-(N-substituted amino)-11 beta,17,20-trihydroxy-3,21-dioxo-1,4- pregnadiene” (J Med Chem, 1987)
# Experiments:
# [1] = Octanol- water partition coefficient was determined.
# [2] = species: Rattus norvegicus; assay: Compound was evaluated for antiinflammatory activity in granuloma bioassay and measured as body weight gain; type: functional
# Method in brief: (§1)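 Male Sprague–Dawley rats (100–200 g), acclimated 1 week under controlled lighting. Each rat got one cotton pellet (35 ± 1 mg) loaded with 2 mg steroid in acetone and one vehicle pellet; controls got two vehicle pellets. Rats were killed 7 days later. Readouts: thymus and adrenal weights, initial/final body weight, plasma corticosterone by 3H radioimmunoassay of cardiac blood. Mean ± SEM, n=6, Student's t test.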
# [3] = test system: Rattus norvegicus; assay: Tested for topical antiinflammatory activity in the croton oil ear edema assay; type: functional; design: concentration or dose not given beside the values
# Method in brief: (§2)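 Male Sprague–Dawley rats (100–200 g), acclimated 1 week. Baseline ear thickness was measured. Steroid at 0.75 mg/ear went to both ears, then 30 min later 50 μL 5% croton oil in acetone. Thickness was remeasured at 5 h. Mean change ± SEM, n=5; % inhibition vs vehicle controls, Student's t test.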
# [4] = species: Rattus norvegicus; assay: Tested for inhibition of formation of granulation tissue around the cotton pellet treated with steroid; type: functional; design: concentration or dose not given beside the values
# Method in brief: (§3)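 Male Sprague–Dawley rats (100–200 g). Before implantation, the right cotton pellet (35 ± 1 mg) received 2 mg steroid in acetone and the left pellet vehicle only; controls had two vehicle pellets. After 7 days, pellets with granulation tissue were dried at 60 °C for 48 h and weighed. Net dry weight, mean ± SEM, n=6; % inhibition vs vehicle group.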
# [5] = species: Rattus norvegicus; assay: Tested for inhibition of formation of granulation tissue around the cotton pellet untreated with steroid; type: functional; design: concentration or dose not given beside the values; method in brief: as §3
# [6] = species: Rattus norvegicus; assay: Compound was evaluated for antiinflammatory activity in granuloma bioassay and measured as plasma corticosterone weight; type: functional, organism-based; method in brief: as §1
# [7] = species: Rattus norvegicus; assay: Tested for inhibition of formation of granulation tissue around the cotton pellet treated with steroid and expressed as net dry weight; type: functional; method in brief: as §3
# [8] = species: Rattus norvegicus; assay: Tested for inhibition of formation of granulation tissue around the cotton pellet untreated with steroid and expressed as net dry weight; type: functional; method in brief: as §3
# [9] = test system: Rattus norvegicus; assay: Tested for topical antiinflammatory activity in the croton oil ear edema assay and was expressed as mean change in ear thickness of rats; type: functional; method in brief: as §2
# [10] = species: Rattus norvegicus; assay: Evaluated for antiinflammatory activity in granuloma bioassay and expressed as relative adrenal weight; type: functional; method in brief: as §1
# [11] = species: Rattus norvegicus; assay: Evaluated for antiinflammatory activity in granuloma bioassay and expressed as relative thymus weight; type: functional; method in brief: as §1
Compound,Partition coefficient [1],Body weight gain [2],Inhibition [3],Inhibition [4],Inhibition [5],Plasma corticosterone [6],Net dry weight [7],Net dry weight [8],Mean change [9],Relative adrenal weight [10],Relative thymus weight [11]
CCNC(=O)[C@H](O)[C@@]1(O)CC[C@H]2[C@@H]3CCC4=CC(=O)C=C[C@]4(C)[C@H]3[C@@H](O)C[C@@]21C,,45.7 g,34.6%,53.3%,26.7%,280 ng/mL,36.4 mg,58.1 mg,0.302 mm,,
CCNC(=O)[C@@H](O)[C@@]1(O)CC[C@H]2[C@@H]3CCC4=CC(=O)C=C[C@]4(C)[C@H]3[C@@H](O)C[C@@]21C,,54.7 g,33.8%,23.1%,-4.9%,288 ng/mL,59.9 mg,83.1 mg,0.305 mm,,
C[C@]12C=CC(=O)C=C1CC[C@@H]1[C@@H]2[C@@H](O)C[C@@]2(C)[C@H]1CC[C@]2(O)C(=O)CO [PREDNISOLONE],30,55 g,68.6%,60.6%,26.6%,130 ng/mL,30.7 mg,58.2 mg,0.145 mm,12.1 mg 100g-1,110.2 mg 100g-1
CNC(=O)[C@H](O)[C@@]1(O)CC[C@H]2[C@@H]3CCC4=CC(=O)C=C[C@]4(C)[C@H]3[C@@H](O)C[C@@]21C,10,46 g,33.5%,75.5%,48.6%,321 ng/mL,18.9 mg,40.8 mg,0.307 mm,14 mg 100g-1,116.4 mg 100g-1
CNC(=O)[C@@H](O)[C@@]1(O)CC[C@H]2[C@@H]3CCC4=CC(=O)C=C[C@]4(C)[C@H]3[C@@H](O)C[C@@]21C,8.6,55 g,24.5%,21.1%,-4.5%,291 ng/mL,61.6 mg,82.8 mg,0.349 mm,16.7 mg 100g-1,247 mg 100g-1

# Further lines, with some results ahead:
Partition coefficient [1],Compound,Body weight gain [2],Inhibition [3],Inhibition [4],Inhibition [5],Plasma corticosterone [6],Net dry weight [7],Net dry weight [8],Mean change [9],Relative adrenal weight [10],Relative thymus weight [11]
30,C[C@]12C=CC(=O)C=C1CC[C@@H]1[C@@H]2[C@@H](O)C[C@@]2(C)[C@H]1CC[C@]2(O)[C@H](O)C(=O)NCc1ccccc1,55.7 g,21.9%,20.9%,5.2%,298 ng/mL,61.6 mg,75.2 mg,0.361 mm,11.8 mg 100g-1,264.2 mg 100g-1
26.7,CCCNC(=O)[C@H](O)[C@@]1(O)CC[C@H]2[C@@H]3CCC4=CC(=O)C=C[C@]4(C)[C@H]3[C@@H](O)C[C@@]21C,30.2 g,31.9%,69.3%,41.2%,236 ng/mL,23.9 mg,46.6 mg,0.311 mm,13.1 mg 100g-1,88.5 mg 100g-1
32.5,C[C@]12C=CC(=O)C=C1CC[C@@H]1[C@@H]2[C@@H](O)C[C@@]2(C)[C@H]1CC[C@]2(O)[C@@H](O)C(=O)NCc1ccccc1,42 g,42.6%,69.3%,38.9%,101 ng/mL,24 mg,48.4 mg,0.265 mm,12.4 mg 100g-1,167.1 mg 100g-1
16.3,CCCNC(=O)[C@@H](O)[C@@]1(O)CC[C@H]2[C@@H]3CCC4=CC(=O)C=C[C@]4(C)[C@H]3[C@@H](O)C[C@@]21C,56.7 g,23.6%,57.1%,39.1%,164 ng/mL,33.4 mg,48.3 mg,0.353 mm,14 mg 100g-1,161.7 mg 100g-1
